# CCR6 antag – CCR6 receptor antagonists, primary screen, cell-based, CHO-K1, luminescence, beta-arrestin, uHTS | inhibition, % at 20 µM | 0.49% of 340,000 active | CHO-K1 CCR6 PathHunter beta-arrestin, CCL20-stimulated | AID 493098, 2011 | C-C chemokine receptor type 6 (Homo sapiens), P51684;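 active = compounds whose inhibition of the agonist-driven luminescence signal at 20 µM reaches about 50%, limit read from the data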;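 also: cells stimulated with CCL20 at 14 nM final; plate controls were DMSO with CCL20 for no effect and DMSO without agonist for full effect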
# APJ agonist – agonists of human apelin receptor APJ, primary screen, CHO-K1 cells, PathHunter beta-arrestin, luminescence. 0% DMSO wells, 100% apelin. AID 2520, 2010. activation, % at 20 µM. 0.11% of 330,000 active;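 active = activation more than six SD over the plate average, tested at 20 µM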;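 also: 0% = DMSO alone and 100% = apelin-13 at 10 nM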
#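 Assay system: engineered CHO-K1 APJ arrestin reporter cells; Amount: 1000 CHO-K1 reporter cells seeded per well; Dosing: one dose, 20 µM compound, 1% DMSO; Times: compound stimulation 90 min at 25 °C, detection 60 min; Measured by: luminescent beta-gal fragment complementation, chemiluminescent substrate; Read-out: APJ–arrestin association signal; Controls: DMSO vs Apelin-13 10 nM.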
# APJ antagonist – antagonists of human apelin receptor APJ, primary screen, CHO-K1 cells, beta-arrestin complementation, luminescence. P35414. inhibition, % at 20 µM. 0.32% of 330,000 active. AID 2521, 2010;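 active = inhibition above about 40% at 20 µM, limit read from the data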;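 also: cells challenged with 10 nM apelin-13 agonist together with compound; plate controls were apelin-13 plus DMSO wells for no effect and DMSO wells lacking apelin-13 for full effect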
# CXCR6 block – CXCR6 receptor inhibitors, primary screen, cell-based, beta-arrestin, luminescence, CHO-K1 PathHunter, 1536-well. 0.36% of 360,000 active. C-X-C chemokine receptor type 6 (Homo sapiens), O00574. inhibition, % at 20 µM; in the data active = inhibition above about 34%, passing the limit was not always enough;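 also: antagonist mode with CXCL16 agonist at 10 nM final; 0% = 10 nM CXCL16 with DMSO and 100% = unstimulated wells without agonist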
# m5-HT2A agonist – mouse Htr2a agonists via beta-arrestin recruitment, primary screen, cell-based, luminescence; 5-hydroxytryptamine receptor 2A (Mus musculus), P35363; activation, % at 7.6 µM; CHO-K1 mHTR2A beta-arrestin complementation; percent of 30 µM serotonin response; 0.66% of 360,000 active;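 active = activation above a run cutoff, the mean activation of all tested compounds plus 3 SD, cut at about 14% in these data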;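 also: 0% = plate median of compound wells and 100% = 30 µM serotonin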
# EBI2 block – EBI2 receptor antagonists, beta-arrestin recruitment, primary screen, cell-based, luminescence, 7a,25-OHC stimulation, uHTS; inhibition, % at 5 µM; 7a,25-OHC stimulated; G-protein coupled receptor 183 (Homo sapiens), P32249; 0.81% of 360,000 active; AID 651636, 2012; in the data active = inhibition above about 38%;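 also: enzyme fragment complementation signal reports receptor beta-arrestin coupling in cells; 0% = agonist plus DMSO wells and 100% = wells without agonist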
# OPRM1 ag – OPRM1 agonists via beta-arrestin recruitment, confirmation, counter-screen for mouse HTR2A agonist project, cell-based, luminescence, single concentration | shares compounds with m5-HT2A agonist | U2OS OPRM1 beta-arrestin PathHunter; DMSO 0%, DAMGO 9.3 µM 100% | activation, % at 9.3 µM | 5.3% of 2,300 active | AID 624380, 2012;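 active = mean activation above the mean of DMSO-only wells plus 3 SD, cut at about 0.5% in these data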
# Target sequence (P35372 whole entry, looked up): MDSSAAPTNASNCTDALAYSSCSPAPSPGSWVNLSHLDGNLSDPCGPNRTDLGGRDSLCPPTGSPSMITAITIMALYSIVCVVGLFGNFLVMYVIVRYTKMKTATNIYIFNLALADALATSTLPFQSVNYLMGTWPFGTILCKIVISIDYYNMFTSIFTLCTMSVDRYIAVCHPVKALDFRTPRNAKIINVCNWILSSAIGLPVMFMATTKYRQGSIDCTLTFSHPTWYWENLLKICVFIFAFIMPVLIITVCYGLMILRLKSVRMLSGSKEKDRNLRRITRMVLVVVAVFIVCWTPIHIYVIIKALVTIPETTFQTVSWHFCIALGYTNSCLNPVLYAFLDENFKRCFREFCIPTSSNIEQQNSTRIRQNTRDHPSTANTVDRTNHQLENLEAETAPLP
# m5-HT2A ag conf – mouse HTR2A agonists, beta-arrestin recruitment, confirmation, cell-based, luminescence, CHO-K1 PathHunter, triplicate; 19% of 2,300 active; DMSO 0%, 30 µM serotonin 100%; shares compounds with m5-HT2A agonist; activation, % at 7.6 µM; AID 624381, 2012;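 active = mean activation across triplicates above the hit threshold derived in the original primary screen, cut at about 15% in these data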
# Starred values were filed as active, the others as inactive; . = not tested or not shown; ! = not active in a repeat. Sampled rows, rich in hits. Any-hit rate of the full collection: about 2.2%.
SMILES,CCR6 antag,APJ agonist,APJ antagonist,CXCR6 block,m5-HT2A agonist,EBI2 block,OPRM1 ag,m5-HT2A ag conf
COc1ccc(N(C)S(=O)(=O)c2cccc(C(=O)Nc3nc(C)c(C(C)=O)s3)c2)cc1,13.1,-4.2,4.7,-3.8,16.2*,-2.4,-0.4,5.5
O=C1C=C(c2ccc(-c3ccccc3)cc2)C[C@@H](c2ccc(F)cc2)C1,11.4,-3.4,2.3,3.7,3.9,24.5,.,.
O=c1ccn(CCOc2ccc(Cl)cc2)c(=O)[nH]1,2.2,-2.4,-7.3,-3.0,-0.8,-14.4,.,.
CCCC(=O)Nc1cccc(-c2nc3ccccc3c(=O)o2)c1,3.7,-1.6,10.0,-4.1,15.0*,-7.2,-0.2,-1.3
CCN1C(=O)[C@H]2[C@@H](c3ccc(C)cc3)N[C@]3(CCCN(Cc4cccn4C)C3=O)[C@H]2C1=O,.,.,.,-2.0,21.1*,-3.4,-0.5,-2.0
O=C(COC(=O)c1ccco1)NCC1CCCCC1,-7.2,9.6,5.8,-0.6,1.7,2.0,.,.
COc1cccc(-c2cccc3c2NC(=O)C3(C)Cc2cccc(F)c2)c1 (stereo not given),.,.,.,10.1,-5.6,18.0,.,.
O=C(CCC(=O)c1ccccc1)NCCc1c[nH]c2ccccc12,9.3,0.6,-8.2,-0.6,21.4*,-1.3,-0.8,10.6
CC1(C)CN(Cc2ccccc2)C(=O)[C@H]1CC(=O)Nc1ccc(Br)cc1,.,.,.,8.6,-0.4,1.3,.,.
CCCCC(=O)Nc1ccc(Cl)cc1F,.,.,.,-6.2,16.6*,3.4,0.2,1.6
Cc1ccc(NC(=O)N2CCC(C(=O)c3ccc(F)cc3)CC2)cc1,3.4,3.1,3.3,-1.5,-17.0,40.9,.,.
O=C1C2CCCN2C(c2ccc(F)cc2)N1c1cccc(Cl)c1 (stereo not given),10.3,-2.6,-24.9,6.3,16.9*,-4.3,-0.5,1.3
Cc1ccccc1NCC(=O)N/N=C/c1c(C)c(C(=O)c2ccc(Cl)cc2)n2ccccc12,18.7,-0.3,3.1,7.3,15.4*,9.3,0.4,24.1*
CN(C)S(=O)(=O)c1ccc(NC(=O)Cn2nc(-c3ccc4c(c3)OCCO4)ccc2=O)cc1,6.6,.,.,-2.2,14.7*,-15.5,-0.5,-6.1
CCOc1ccccc1NC(=O)c1cccc(NC2=NC3CS(=O)(=O)CC3S2)c1 (stereo not given),4.5,-1.5,9.9,2.1,15.4*,-7.4,-0.5,-2.7
NC(=S)N/N=C/c1ccc(C(F)(F)F)cc1,-5.7,1.8,1.6,2.1,0.2,-0.8,.,.
Cc1cccc(C)c1NC(=O)c1sc(N)nc1-c1ccccc1,14.2,-3.1,8.2,4.8,19.4*,-7.7,0.2,-2.0
Cc1ccc(C(=O)C2=C(O)C(=O)N(Cc3ccco3)C2c2cccc(Br)c2)o1 (stereo not given),4.4,-4.3,10.3,-7.3,-0.5,-1.9,.,.
CC1CN(c2ccc([N+](=O)[O-])c(NCCOc3ccccc3)c2)CC(C)N1 (stereo not given),19.2,0.5,11.7,7.3,-7.5,-2.2,.,.
COc1ccc2c(CC(=O)OCC(=O)N3CCc4ccccc43)coc2c1,4.6,6.3,7.1,-9.6,15.9*,-5.2,-0.4,-4.8
O=C(c1ccc(N2C(=O)CCC2=O)cc1)N1CCCSC1=Nc1ccccc1,.,.,.,5.8,-0.4,-0.2,.,.
CC(=O)NC(=Cc1ccccc1)C(=O)N1CCCC1C(=O)O (stereo not given),.,.,.,3.3,2.0,8.4,.,.
Cc1ccc(C(=O)OCC(=O)NCC2CCCO2)c(C)c1 (stereo not given),-23.4,-0.4,-4.0,-7.0,0.9,-8.0,.,.
COc1ccc(CN2CCN(c3ncccn3)CC2)c(OC)c1,-5.6,-3.5,7.3,-0.2,38.5*,2.8,-0.4,99.2*
Cc1ccc(S(=O)(=O)N2C[C@@H](C)[C@]3(C2)[C@H](O)[C@H](OC(=O)NC2CCCC2)C[C@H]2C(=O)N(c4ccccc4)C(=O)[C@H]23)cc1,.,.,.,-1.0,9.7,-0.8,.,.
SMILES,CCR6 antag,APJ agonist,APJ antagonist,CXCR6 block,m5-HT2A agonist,EBI2 block,OPRM1 ag,m5-HT2A ag conf
O=C(O)C1CSC(c2ccc3c(c2)OCO3)N1 (stereo not given),11.3,-4.2,-17.4,-5.9,15.8*,3.1,-0.8,-4.7
Cc1cc(=O)oc2c(C)c(OC(C)C(=O)NCCCN3CCOCC3)ccc12 (stereo not given),7.3,-1.9,4.5,-2.8,16.3*,-7.2,-0.4,-4.3
Cc1ccc(CNC(=O)c2ccc(N3CCC4(CC3)CC(c3cccc(Br)c3)=NO4)c([N+](=O)[O-])c2)cc1,19.3,0.5,15.0,-0.4,14.4*,15.4,-0.6,-0.2
COc1cc(OC)cc(C(=O)N2CCN(C(=O)c3cccc(F)c3)CC2)c1,6.8,-1.3,0.6,-4.9,6.8,4.9,.,.
Cc1cc(C)cc(Cn2cc(CN3CC(N4CCN(CCO)CC4)CS3(=O)=O)nn2)c1 (stereo not given),.,.,.,0.5,-2.8,4.1,.,.
CCOC(=O)N1CCC(N2CCCC(C(=O)c3ccccc3OC)C2)CC1 (stereo not given),10.9,-5.0,-13.0,-0.7,27.1*,9.0,-0.7,54.2*
OCC1(Cc2cccc(C(F)(F)F)c2)CCN(Cc2cc3ccccc3o2)CC1,10.8,-2.5,3.8,0.8,24.3*,11.7,0.0,64.0*
CC(C)Cc1nnc(NC(=O)c2cc(-c3ccncc3)nc3ccccc23)s1,14.7,-3.4,5.9,8.5,14.9*,-3.0,-0.5,4.6
CC(C)C[C@H](NC(=O)N1CCn2c1nc1ccccc12)C(=O)NCc1ccccc1,16.7,-0.3,-5.8,7.1,15.4*,-5.3,.,6.7
COc1cc(-c2nnc(-c3cc(OC)c(OC)c(OC)c3)o2)cc(OC)c1OC,-4.6,2.1,5.0,0.8,17.4*,-8.0,0.3,-1.8
CCN(CC(=O)NCc1ccc(Cl)cc1)C(=O)/C=C/c1ccco1,2.1,-0.7,7.6,-1.7,3.7,-7.3,.,.
O=C1C2CCCN2C(=O)N1CCN1CCN(c2ccccc2)CC1 (stereo not given),-7.4,-1.3,8.0,1.2,0.2,-10.2,.,.
COc1ccc(NC(=O)CN2c3cccc4cccc(c34)S2(=O)=O)cc1OC,.,.,.,-3.2,-0.6,-2.6,.,.

# From PubChem BioAssay
